Active and inactive are the calls of the source. No cut-off for these calls is given here.
Key:
Mus musculus [1] = organism: Mus musculus; test: Activation of Wnt3a/beta-catenin in mouse 3T3L1 cells assessed as down-regulation of AP2 expression at 20 uM after 2 to 6 days in presence of FH353 by Western blot analysis
3T3-L1 [2] = test: Anti-adipogenic activity in mouse 3T3L1 cells assessed as reduction in lipid accumulation at early differentiation stage at 20 uM measured up to 3 days by Oil Red O staining based leica microscopy; type: functional, cell-based
Summary of the method: (§1)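 3T3-L1 or C3H10T1/2 cells given 20 µM compound in differentiation media for varied time periods, then stained with Oil red O. Imaged by microscopy at 10x, representative of three independent experiments.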

Mus musculus [3] = organism: Mus musculus; test: Activation of Wnt3a/beta-catenin in mouse 3T3L1 cells assessed as induction of TCF1 expression at 20 uM after 16 to 24 hrs in presence of beta-catenin/TCF complex inhibitor FH353 by Western blot analysis; type: cell-based
Summary of the method: (§2)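 Confluent 3T3-L1 cells given differentiation media (IBMX/insulin/dexamethasone) with 20 µM compound, with or without the β-catenin/TCF inhibitor FH353 (10 µM). Proteins isolated at 16 and 24 h and Western blotted after SDS-PAGE and nitrocellulose transfer. Blocking in 5% milk/TBS-T, primary antibody overnight at 4 °C, chemiluminescent detection, β-actin control, three independent experiments.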

Mus musculus [4] = organism: Mus musculus; test: Activation of Wnt3a/beta-catenin in mouse 3T3L1 cells assessed as down-regulation of cyclinD expression at 20 uM after 16 to 24 hrs by Western blot analysis; type: cell-based
Summary of the method: (§3)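 3T3-L1 cells given MDI differentiation media (0.5 mM IBMX, 5 µg/ml insulin, 250 nM dexamethasone) with or without 20 µM compound. Proteins isolated at 16 and 24 h and probed by Western blot for CDK2, CDK4, CDK6, cyclin D1 and D3. Densitometry normalized to actin, n=3, mean ± SD, Student t test.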

3T3-L1 [5] = test: Anti-adipogenic activity in mouse 3T3L1 cells assessed as reduction in lipid accumulation at early differentiation stage at 20 uM measured up to 3 days by Oil Red O absorbance method; type: functional, cell-based
Summary of the method: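 3T3-L1 or C3H10T1/2 cells given 20 µM compound with differentiation media for different time periods. Oil red O stain extracted from accumulated lipid with isopropanol and absorbance read at 492 nm. n=3, mean ± SD, Student t test against MDI+ group.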

Syrian golden hamster [6] = test: Induction of reverse cholestrol transport in high fat diet-induced dyslipidemia Syrian Golden hamster model assessed as increase in SCARB1 mRNA expression in liver at 100 mg/kg, po administered for 1 week by qRT-PCR analysis; type: functional, organism-based; conditions: Mesocricetus auratus
Mus musculus [7] = organism: Mus musculus; test: Activation of Wnt3a/beta-catenin in mouse 3T3L1 cells assessed as increase in BMP2 mRNA expression at 20 uM by qRT-PCR analysis; type: cell-based
Summary of the method: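 3T3-L1 cells differentiated with IBMX/dexamethasone/insulin media with or without 20 µM compound over the differentiation period. RNA extracted with TRIZOL, 500 ng reverse-transcribed to cDNA, then quantitative real-time PCR. Three independent experiments run in triplicate, mean ± SD, one-way ANOVA with Bonferroni posttest.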

Mus musculus [8] = organism: Mus musculus; test: Activation of Wnt3a/beta-catenin in mouse 3T3L1 cells assessed as down-regulation of cyclinD1 expression at 20 uM after 16 to 24 hrs in presence of FH353 by Western blot analysis; type: cell-based
Summary of the method: as §2

Syrian golden hamster [9] = test: Induction of reverse cholestrol transport in high fat diet-induced dyslipidemia Syrian Golden hamster model assessed as reduction in hepatic lipid vacuoles hypertrophy at 100 mg/kg, po administered for 1 week by H and E staining based assay; type: functional, organism-based; conditions: Mesocricetus auratus
3T3-L1 [10] = test: Anti-adipogenic activity in mouse 3T3L1 pre-adipocytes in differentiation media assessed as reduction in lipid accumulation at 20 uM after 20 mins in presence of beta-catenin/TCF complex inhibitor FH353 by Oil Red O staining based microscopic method; type: functional, cell-based
Summary of the method: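 3T3-L1 adipocytes given 20 µM compound with or without 10 µM FH353 in differentiation media, then Oil red O stained. Imaged at 20x and 40x, representative of three independent experiments.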

Syrian golden hamster [11] = test: Induction of reverse cholestrol transport in high fat diet-induced dyslipidemia Syrian Golden hamster model assessed as decrease in NPCL1 mRNA expression in liver at 100 mg/kg, po administered for 1 week by qRT-PCR analysis; type: functional, organism-based; conditions: Mesocricetus auratus
Mus musculus [12] = organism: Mus musculus; test: Activation of Wnt3a/beta-catenin in mouse 3T3L1 cells assessed as down-regulation of C/EBPalpha expression at 20 uM after 2 to 6 days in presence of FH353 by Western blot analysis; type: cell-based
Syrian golden hamster [13] = test: Induction of reverse cholestrol transport in high fat diet-induced dyslipidemia Syrian Golden hamster model assessed as increase in ApoA mRNA expression in liver at 100 mg/kg, po administered for 1 week by qRT-PCR analysis; type: functional, organism-based; conditions: Mesocricetus auratus
Syrian golden hamster [14] = test: Anti-dyslipidemic activity in high fat diet-induced dyslipidemia Syrian Golden hamster model assessed as reduction in serum total cholesterol levels at 100 mg/kg, po administered for 1 week followed by overnight fasting post last dose by clinical bio-analyzer analysis; type: functional, organism-based; conditions: Mesocricetus auratus
Summary of the method: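 Male Syrian Golden hamsters (8-10 weeks, 100-120 g), 4 per group, given 45% kCal high fat diet for 4 days, then HFD plus oral dosing in 0.5% w/v NaCMC for one week. After an overnight fast, blood was taken from the retro-orbital plexus under anesthesia and serum was analysed on a clinical bio-analyzer. Mean ± SEM; one-way ANOVA with Bonferroni post-test.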

Syrian golden hamster [15] = test: Anti-dyslipidemic activity in high fat diet-induced dyslipidemia Syrian Golden hamster model assessed as reduction in serum NEFA levels at 100 mg/kg, po administered for 1 week followed by overnight fasting post last dose; type: functional, organism-based; conditions: Mesocricetus auratus
Summary of the method: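 Male Syrian golden hamsters (8–10 wk, 100–120 g), 4 per group, given 45% kcal HFD for 4 days, then 100 mg/kg p.o. in 0.5% NaCMC daily for one week alongside HFD. Blood taken from retro-orbital plexus after overnight fast. TG, HDL, LDL, ALT, AST measured on a clinical bio-analyzer and NEFA by kit. Mean ± SEM, one-way ANOVA with Bonferroni.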

3T3-L1 [16] = test: Cell cycle arrest in mouse 3T3L1 cells assessed as reduction in accumulation at S phase at 10 to 20 uM after 24 hrs by propidium iodide-staining based flow cytometry; type: functional
Summary of the method: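 Confluent 3T3-L1 preadipocytes given differentiation medium (0.5 mM IBMX, 5 µg/ml insulin, 250 nM dexamethasone) with 10 or 20 µM for 16 and 24 hr. Cells trypsinized, fixed in ice-cold 70% ethanol for 2 hr, stained with propidium iodide (40 µg/ml in RNase A buffer, 30 min, room temperature). Flow cytometry gave the fractions in G1, S and G2/M; three independent experiments.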

C3H 10T1/2 = test: Anti-adipogenic activity in mouse C3H10T1/2 cells assessed as reduction in lipid accumulation at early differentiation stage at 20 uM measured up to 3 days by Oil Red O staining based leica microscopy; type: functional, cell-based
Summary of the method: as §1

Mus musculus [17] = organism: Mus musculus; test: Activation of Wnt3a/beta-catenin in mouse 3T3L1 cells assessed as down-regulation of CDK4 expression at 20 uM after 16 to 24 hrs by Western blot analysis; type: cell-based
Summary of the method: as §3

Cc1ccc(S(=O)(=O)N(Cc2cn(Cc3cccc(F)c3F)nn2)Cc2cn(S(=O)(=O)c3ccc(C)cc3)c3ccccc23)cc1 was tested, and the Activity (Mus musculus [1]) was “inactive”, the Activity (3T3-L1 [2]) was “Active” and the Activity (Mus musculus [3]) was “inactive”. The Activity (Mus musculus [4]) was “Active”, the Activity (3T3-L1 [5]) was “Active” and the Activity (Syrian golden hamster [6]) was “Active”. For the same molecule, the Activity (Mus musculus [7]) was “Active”, the Activity (Mus musculus [8]) was “inactive” and the Activity (Syrian golden hamster [9]) was “Active”. The Activity (3T3-L1 [10]) was “inactive”, the Activity (Syrian golden hamster [11]) was “Active” and the Activity (Mus musculus [12]) was “inactive”. The Activity (Syrian golden hamster [13]) was “Active”, the Activity (Syrian golden hamster [14]) was “Active” and the Activity (Syrian golden hamster [15]) was “Active”. For the same molecule, the Activity (3T3-L1 [16]) was “inactive”, the Activity (C3H 10T1/2) was “Active” and the Activity (Mus musculus [17]) was “Active”.

Reference: ChEMBL document CHEMBL4138193, “Novel indole and triazole based hybrid molecules exhibit potent anti-adipogenic and antidyslipidemic activity by activating Wnt3a/β-catenin pathway” (Eur J Med Chem, 2018)
